# HCT116 PTEN-null – growth suppressors of cells with PTEN tumor suppressor deletion; AID 827; HCT116 PTEN-null viability, CellTiter-Glo, 60 h; active compounds read low; viability, % at 10 µM; hit rate 1.2% among 140,000;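 active = viability at or below a set limit, 4 SD under the median of all tested compounds, cut at about 3.7% in these data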;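 also: PTEN knockout HCT116 line with beta catenin targeted HCT116 as companion control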
# HUVEC inhibit – blocks proliferation of human endothelial cells | HUVEC proliferation, CellTiter-Glo luminescence, 72 h; active compounds read low | hit rate 1.1% among 86,000 | AID 648 | viability, % at 10 µM (by protocol);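 active = viability at or below 30%; inactive = viability above 30%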;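 also: 100% = median luminescence of DMSO-only cell control wells on each plate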
# bCat KO growth – beta-catenin-lacking colon tumor cell growth suppression. HCT116 beta-catenin knockout viability, CellTiter-Glo, 60 h; active compounds read low. viability, % at 10 µM. hit rate 1.5% among 140,000;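 active = viability at or under a set limit, the compound median less 4 SD, cut at about 6% in these data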;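 also: 0% = Hyamine 1622 control at 20 µM and 100% = untreated cell control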
# Fibroblast inh – blocks proliferation of human lung fibroblasts; LL 47 human lung fibroblast viability, ATP luminescence; active compounds read low; viability, % at 10 µM; hit rate 1.1% among 85,000; AID 719;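 active = viability at or below 50% in the single dose screen; inactive = viability above 50%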;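 also: compound exposure lasted 72 h before the ATP readout; 100% = median luminescence of untreated cell-only wells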
#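 material = human LL 47 lung fibroblast cells | dosing = compounds added from tenfold dosing solution, 0.1% DMSO final | timing = overnight cell rest, 72 h compound treatment at 37 °C | measured by = CellTiter-Glo luminescence measuring cellular ATP | evaluation = % viability versus median cells-only luminescence | control set = cell-only wells, no compound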
# H69AR inhibit – growth inhibitors of human H69AR lung tumor cells; H69AR lung tumor viability, ATP luminescence, 72 h; active compounds read low; viability, % at 10 µM; hit rate 6% among 85,000; AID 598;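 active = viability at or below 40%; inactive = viability above 40%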;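 also: multidrug resistant small cell line overexpressing MRP-1 efflux transporter; 100% = mean luminescence of untreated control wells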
# * hit, by the source's call; . = not tested or not shown. Many of the other results were omitted from the sample, so hits are more common in it than they were.
SMILES,HCT116 PTEN-null,HUVEC inhibit,bCat KO growth,Fibroblast inh,H69AR inhibit
CCOC(=O)C(C(=O)Nc1cccc(C)c1)C1CCCCC1 (stereo not drawn),65,95,71,83,94
Oc1ccc(Br)cc1-c1nc2cnccn2c1NC1CCCC1,1.9*,80,1.3*,75,47
CC(C)(C)c1cc(=O)n(-c2ccccc2)[nH]1,92,.,103,.,.
CCc1cc2c(=O)n(Cc3ccco3)c(SCc3c(C)noc3C)nc2s1,22,56,24,49*,13*
COc1ccc2nc(NC(=O)C3CCCN(S(=O)(=O)c4c(C)noc4C)C3)sc2c1 (stereo not drawn),46,86,54,101,35*
Cc1ccc(-c2ccc(=O)n(CC(=O)N3CCN(c4cccc(C)c4)C(C)C3)n2)cc1 (stereo not drawn),83,104,85,114,89
CS(=O)(=O)N(CC(=O)N1CCN(c2ccccc2F)CC1)c1cccc(C(F)(F)F)c1,75,115,89,93,99
CCOC(=O)c1cc([N+](=O)[O-])c([N+](=O)[O-])cc1NC(C)=O,22,.,13,.,.
Cc1c(C(=O)Nc2ccc(F)cc2)oc2ccc(S(=O)(=O)N3CCCC3)cc12,98,95,98,103,71
Oc1ccccc1-c1nc(NCCN2CCOCC2)c2ccccc2n1,45,38,52,80,12*
CN(C)c1ccc(N/C=C/C(=O)c2ccco2)cc1,59,72,62,107,65
CCn1c(=O)cc(OCC(=O)Nc2ccccc2C#N)c2ccccc21,96,.,94,.,.
CC(C)N(C(=O)CSc1nn2c(=O)c(C(C)(C)C)nnc2s1)c1ccccc1,68,66,73,.,14*
Cc1ccc(N=Cc2c(O)n(-c3nccs3)c(=O)c3ccccc23)cc1,105,.,99,.,.
CC1=C(C#N)c2nc(N)c(C#N)c(C)c2/C1=C\c1ccc(C)cc1,1.9*,4.3*,3.2*,3.3*,91
COc1ccc(/C=C(\C#N)c2nc3ccc(C)cc3[nH]2)cc1Oc1ccc(C(F)(F)F)cc1[N+](=O)[O-],1.3*,.,1.5*,.,.
CC(C)N=C(NS(=O)(=O)c1ccccc1)C(Cl)(Cl)Cl,2.0*,.,3.5*,.,.
C=CCNC(=O)/C(C#N)=C\c1cc(Cl)c(O)c(OCC)c1,97,.,104,.,.
O=C(CC(SCCO)c1ccc2c(c1)OCO2)c1cccs1 (stereo not drawn),10,95,7,.,4.3*
NC(=O)c1cc(Br)cc2c3c([nH]c12)CCCC3,45,42,51,87,18*
CCOC(=O)c1ccc(NC(=O)CSc2nnc(Cn3c(=O)sc4ccccc43)n2C)cc1,107,65,98,95,16*
O=C(CCc1nc2ccccc2s1)OCc1ccccc1F,103,.,94,.,.
COc1ccc(CN(C(=O)CO/N=C/c2ccccc2)c2ccccc2C(=O)O)cc1,103,.,92,.,.
Nc1ncncc1-c1ccc([N+](=O)[O-])cc1,90,.,93,.,.
Cc1ccc(S(=O)(=O)c2c(C)nn(C(C)(C)C)c2OC(=O)c2cccs2)cc1,74,12*,78,101,110
SMILES,HCT116 PTEN-null,HUVEC inhibit,bCat KO growth,Fibroblast inh,H69AR inhibit
COc1ccc(C)cc1NC(=O)c1cc2c(C)nc3ccccc3c2o1,.,74,.,100,92
CC(C)OC(=O)c1c(NC(=O)CCn2nnc3ccccc32)sc2c1CCCC2,99,99,90,.,93
O=C(CSc1oc(-c2ccc(F)cc2)nc1S(=O)(=O)c1ccc(F)cc1)NCC1CCCO1 (stereo not drawn),9,61,21,14*,49
N#CC(C#N)=C1C=CC=CN1/C(=C\c1ccco1)C(=O)c1ccc(Cl)cc1,2.2*,.,2.4*,.,.
Cc1cc(C)c2nc(NNC(=O)c3cc(-c4cccs4)nc4ccccc34)sc2c1,4,.,6,.,.
CCN(CCNC(=O)C1CCN(Cc2nc(-c3ccc(Cl)cc3)oc2C)CC1)c1ccccc1,1.6*,3.9*,1.1*,63,7.3*
O=c1c2ccccc2n(Cc2ccc(F)cc2)c(=O)n1C1CCCC1,58,96,64,108,38*
CCCc1nc2ccccc2n1CCc1ccccc1,86,.,81,.,.
Cc1c(-c2nc(N)nc(Nc3ccc(F)cc3)n2)oc2ccccc12,86,59,85,81,21*
COC(=O)C1=C(C)N(c2ccc(C(=O)OC)cc2)C(=O)C1,77,105,83,103,104
FC(F)(F)c1cccc(Sc2nc(-c3ccccc3)nnc2C(F)(F)F)c1,11,.,5.3*,.,.

# Compound activity (PubChem)
